Activity, inhibition and fold change (FC) data for 12 compounds are collected here from ChEMBL document CHEMBL1932980, “Structure-activity relationships of 2-amino-3-aroyl-4-[(4-arylpiperazin-1-yl)methyl]thiophenes. Part 2: Probing the influence of diverse substituents at the phenyl of the arylpiperazine moiety on allosteric enhancer activity at the A₁ adenosine receptor” (Bioorg Med Chem, 2012).

Test [1] concerns the target T1, Adenosine receptor A1 (Homo sapiens) (UniProt P30542).
T1 sequence (whole entry): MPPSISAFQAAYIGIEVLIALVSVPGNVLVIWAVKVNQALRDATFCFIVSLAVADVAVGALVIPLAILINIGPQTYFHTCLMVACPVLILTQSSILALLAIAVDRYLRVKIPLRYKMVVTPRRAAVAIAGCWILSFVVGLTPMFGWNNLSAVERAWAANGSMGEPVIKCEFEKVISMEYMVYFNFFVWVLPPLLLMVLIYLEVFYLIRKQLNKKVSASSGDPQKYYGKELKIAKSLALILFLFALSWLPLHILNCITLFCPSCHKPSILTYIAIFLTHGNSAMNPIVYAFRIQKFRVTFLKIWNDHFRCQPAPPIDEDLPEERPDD
Description: Allosteric enhancer activity at recombinant human A1 adenosine receptor expressed in CHO cells assessed as change in forskolin-induced cAMP production at 10 uM after 6 mins by radioimmunoassay. In kind it is functional, cell-based. The procedure, abridged:
(§1)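 hA1CHO cells (about 8000 fmol/mg protein) thawed from low-passage stocks, grown in Ham's F-12 with 10% FBS and G-418, then plated 48 h. Test compound at 0.01, 0.1, 1 or 10 µM with CPA (0.05–0.1 nM) for 6 min at 36 °C. Stopped with HCl (final 50 mM). cAMP in acidified extracts measured by radioimmunoassay. Reference enhancer run in each experiment. Four experiments per concentration.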

Test [2] has as its target Adenosine receptor A2a (Homo sapiens) (UniProt P29274). In words: Displacement of [3H]ZM241385 from recombinant human A2A adenosine receptor expressed in CHO cells at 10 uM after 60 mins by scintillation counting. Type of test: cell-based. The procedure, abridged: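 Membranes from hA2ACHO cells incubated with 1 nM [3H]ZM 241385 in 50 mM Tris–HCl, 10 mM MgCl2, pH 7.4 at 4 °C for 60 min. Compound added from a 100-fold DMSO stock, 1% DMSO final, also in controls. Separated by GF/B filtration and counted by scintillation. Result given as % of control specific binding.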

Test [3] addresses T2, Adenosine receptor A3 (Homo sapiens) (UniProt P0DMS8).
T2 sequence (whole entry): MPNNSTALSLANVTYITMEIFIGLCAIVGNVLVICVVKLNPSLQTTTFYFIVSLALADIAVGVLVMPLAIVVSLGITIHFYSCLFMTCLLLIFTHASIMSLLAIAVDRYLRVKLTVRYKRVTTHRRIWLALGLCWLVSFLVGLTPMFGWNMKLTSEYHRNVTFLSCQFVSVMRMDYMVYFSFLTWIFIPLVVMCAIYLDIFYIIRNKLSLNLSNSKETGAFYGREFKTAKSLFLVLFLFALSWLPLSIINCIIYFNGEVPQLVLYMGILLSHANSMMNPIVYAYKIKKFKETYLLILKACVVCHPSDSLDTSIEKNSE
In words: Displacement of [3H]MRE3008F20 from recombinant human A3 adenosine receptor expressed in CHO cells at 10 uM after 120 mins by scintillation counting. Type of test: cell-based. The procedure, abridged: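 Membranes from hA3CHO cells incubated with 2 nM [3H]MRE 3008F20 in 50 mM Tris–HCl, 10 mM MgCl2, 1 mM EDTA, pH 7.4 at 4 °C for 120 min. Compound added from a 100-fold DMSO stock, 1% DMSO final, also in controls. Separated by GF/B filtration and counted by scintillation. Result given as % of control specific binding.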

The target in test [4] is T1, Adenosine receptor A1 (Homo sapiens). In words: Binding affinity to recombinant human A1 adenosine receptor allosteric site expressed in CHO cells assessed as potentiation of CCPA-induced [3H]DPCPX displacement at 10 uM after 90 mins relative to control. Type of test: cell-based. The essentials: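 Competition of CCPA (0.01 nM–1 µM) against 1 nM [3H]DPCPX on hA1CHO membranes, run in triplicate, 90 min at 25 °C, in 50 mM Tris–HCl pH 7.4, with or without test compound at 10 µM. Nonspecific binding taken with 1 µM DPCPX. Ki by Cheng–Prusoff. Shift = Ki(CCPA)/Ki(CCPA + 10 µM compound).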

For test [5] the target is unchanged. Description: Binding affinity to recombinant human A1 adenosine receptor allosteric site expressed in CHO cells assessed as [3H]DPCPX Bmax shift at 10 uM after 90 mins relative to control. Type of test: cell-based. The essentials: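 Saturation binding of [3H]DPCPX (0.05–20 nM) to hA1CHO membranes, run in triplicate, 90 min at 25 °C, in 50 mM Tris–HCl pH 7.4, with or without test compound at final 10 µM. Nonspecific binding taken with 1 µM DPCPX. KD and Bmax fitted by LIGAND. Shift is the fold of Bmax increase over control.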

Test [6] shares this target. In words: Displacement of [3H]DPCPX from recombinant human A1 adenosine receptor expressed in CHO cells at 10 uM after 120 mins by scintillation counting. In kind it is cell-based. The procedure, abridged: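 Membranes from hA1CHO cells incubated with 1 nM [3H]DPCPX in 50 mM Tris–HCl pH 7.4 at 25 °C for 120 min. Compound added from a 100-fold DMSO stock, so 1% DMSO final, also present in controls. Bound ligand separated on GF/B filters and counted by scintillation. Result given as % of control specific binding.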

Test [7] shares this target. In words: Allosteric enhancer activity at recombinant human A1 adenosine receptor expressed in CHO cells assessed as change in forskolin-induced cAMP production at 0.01 uM after 6 mins by radioimmunoassay. Type of test: functional, cell-based. The essentials:
as §1

Test [8] shares this target. In words: Allosteric enhancer activity at recombinant human A1 adenosine receptor expressed in CHO cells assessed as change in forskolin-induced cAMP production at 0.1 uM after 6 mins by radioimmunoassay. In kind it is functional, cell-based. The procedure, abridged:
as §1

Test [9] has the same target. Description: Allosteric enhancer activity at recombinant human A1 adenosine receptor expressed in CHO cells assessed as change in forskolin-induced cAMP production at 1 uM after 6 mins by radioimmunoassay. In kind it is functional, cell-based. The essentials:
as §1

For test [10] the target is unchanged. In words: Binding affinity to recombinant human A1 adenosine receptor allosteric site expressed in CHO cells assessed as [3H]CCPA Bmax shift at 10 uM after 90 mins relative to control. Type of test: cell-based. The procedure, abridged: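 Saturation binding of [3H]CCPA (0.05–20 nM) to hA1CHO membranes. Membranes pretreated with adenosine deaminase 3 UI/mL for 30 min at 37 °C. Run in triplicate, 90 min at 25 °C, in 50 mM Tris–HCl pH 7.4, with or without test compound at final 10 µM. Nonspecific binding taken with 1 µM R-PIA. Bmax fitted by LIGAND. Shift is the fold of Bmax increase over control.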

Sequence of Adenosine receptor A2a (Homo sapiens) (P29274 whole entry): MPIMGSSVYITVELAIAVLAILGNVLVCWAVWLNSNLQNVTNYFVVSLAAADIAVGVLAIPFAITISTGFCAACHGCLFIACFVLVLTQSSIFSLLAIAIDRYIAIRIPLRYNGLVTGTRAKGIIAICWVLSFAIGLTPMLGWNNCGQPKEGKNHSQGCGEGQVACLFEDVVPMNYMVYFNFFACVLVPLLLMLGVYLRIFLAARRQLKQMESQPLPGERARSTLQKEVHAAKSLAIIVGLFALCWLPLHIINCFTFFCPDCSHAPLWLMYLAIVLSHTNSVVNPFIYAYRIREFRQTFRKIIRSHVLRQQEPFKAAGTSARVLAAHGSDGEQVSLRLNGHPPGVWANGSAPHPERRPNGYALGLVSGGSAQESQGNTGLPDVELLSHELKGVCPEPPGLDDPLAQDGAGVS

As for `Nc1scc(CN2CCN(c3cccc(Cl)c3)CC2)c1C(=O)c1ccc(Cl)cc1`, the Activity in test [1] is -77%; in test [7] it was -3.1%; in test [8], -20%; in test [9], -59%. Besides, the inhibition is 0% in [2], 1% in test [3] and 0% in test [6]. The fold change (FC) in test [4] was determined as 3.7; in test [5] it was 1; in test [10], 4.4.
As for `Nc1scc(CN2CCN(C3CCCCCC3)CC2)c1C(=O)c1ccc(Cl)cc1`, the Activity was -25% in test [1], 2.9% in [7], 13% in test [8] and 3.7% in test [9]. In addition, the inhibition in test [2], in [3] and in [6] was 0% throughout. The values for the fold change (FC) in [4], in [5] and in test [10] were 1.2, 0.9 and 1.1, respectively.
For the compound `Nc1scc(CN2CCN(c3cccc4ccccc34)CC2)c1C(=O)c1ccc(Cl)cc1`, the Activity was -21% in [1], 8.7% in [7], 0% in test [8] and 2.9% in [9]. Besides, the figures for the inhibition in [2], in test [3] and in test [6] were 0%, 0% and 1%, respectively. In addition, the results for the fold change (FC) in test [4], in test [5] and in test [10] were 1.3, 0.9 and 1.1, respectively.
For `Nc1scc(CN2CCN(c3ccc(Cl)cc3Cl)CC2)c1C(=O)c1ccc(Cl)cc1`, the Activity is -74% in test [1], 2% in test [7], -11% in test [8] and -54% in test [9]. The inhibition in test [2], in test [3] and in test [6] was 0% in each case. Also, the figures for the fold change (FC) in test [4], in [5] and in test [10] were 3.7, 1 and 4.4, respectively.
As for `Nc1scc(CN2CCN(c3ccc(Cl)c(Cl)c3)CC2)c1C(=O)c1ccc(Cl)cc1`, the Activity in test [1] was -62%; in test [7], -1.2%; in [8], -13%; in [9], -60%. For the same compound, the inhibition in test [2] was 0%; in test [3] it was 3%; in test [6] it was 1%. In addition, the fold change (FC) is 3.8 in [4], 1 in test [5] and 4.6 in test [10].
On to `Nc1scc(CN2CCN(Cc3ccc(Cl)cc3)CC2)c1C(=O)c1ccc(Cl)cc1`, for which the Activity in [1] is -82%; in test [7], -2.2%; in [8] it was 4.2%; in test [9] it was -43%. Besides, the results for the inhibition in test [2], in test [3] and in test [6] were 1%, 0% and 0%, respectively. Further, the fold change (FC) in test [4] was determined as 3.7; in test [5], 1; in test [10] it was 4.5.
Take `Nc1scc(CN2CCC(c3ccc(Cl)cc3)CC2)c1C(=O)c1ccc(Cl)cc1`: the Activity in test [1] was -61%; in [7], 0%; in test [8] it was -2.3%; in test [9], -24%. Further, the inhibition in test [2] stood at 0%; in test [3], 6%; in [6] it was 0%. Besides, the fold change (FC) in test [4] turned out to be 3.3; in test [5], 1; in test [10], 3.9.
For the compound `Nc1scc(CN2CCN(c3cccc(F)c3)CC2)c1C(=O)c1cccc(C(F)(F)F)c1`, the Activity is -62% in test [1], -11% in test [7], -12% in [8] and -35% in test [9]. The inhibition in test [2], in [3] and in test [6] was 0% in each case. Also, the fold change (FC) amounted to 4.7 in test [4], 1.1 in test [5] and 6 in test [10].
Consider `Nc1scc(CN2CCN(c3ccc([N+](=O)[O-])cc3)CC2)c1C(=O)c1ccc(Cl)cc1`, for which the Activity in test [1] was -17%; in [7], -12%; in test [8] it was -13%; in test [9], -8.3%. Besides, the inhibition in test [2] was determined as 1%; in test [3] it was 2%; in test [6], 1%. Besides, the fold change (FC) is 4.2 in test [4], 0.9 in [5] and 1.1 in test [10].
`Nc1scc(CN2CCN(c3ccc(F)cc3Cl)CC2)c1C(=O)c1ccc(Cl)cc1`: the Activity is -70% in test [1], 6.1% in test [7], -6.2% in test [8] and -39% in test [9]. The inhibition in [2], in [3] and in [6] was 0% in each case. Also, the values for the fold change (FC) in test [4], in test [5] and in [10] were 4.2, 1.1 and 5.2, respectively.
`Nc1scc(CN2CCN(C(=O)Cc3ccc(Cl)cc3)CC2)c1C(=O)c1ccc(Cl)cc1`: the Activity in test [1] is -42%; in test [7], 2.1%; in [8] it was 0%; in [9], -8.1%. Further, the inhibition is 0% in [2], 0% in test [3] and 1% in [6]. For the same compound, the fold change (FC) was 1.5 in test [4], 0.9 in [5] and 1.5 in test [10].
On to `Nc1scc(CN2CCN(c3cc(F)cc(F)c3)CC2)c1C(=O)c1ccc(Cl)cc1`, for which the Activity in [1] was -79%; in [7], -13%; in test [8] it was -5%; in test [9], -66%. In addition, the inhibition in [2] stood at 0%; in [3], 2%; in test [6] it was 0%. Also, the fold change (FC) in [4] stood at 4.8; in [5], 1.1; in [10] it was 6.2.
